This is an account of results in paper PMC3411050 (The Journal of Biological Chemistry, 2012).

For orientation: IC50 means the concentration needed to halve the response being measured. By LD50 is commonly meant the dose at which mortality reaches 50%. Read a high LD50 as lower toxicity.

Read-outs that look alike come from different tables or passages of the source. Where no end group is shown, it is not given here. Bounds are passed on as bounds.

Data set [1] addresses T1, T. californica nAChR (Tetronarce californica, UniProt P02710+P02712+P02714+P02718). The conditions noted are these: read-out: IC50, inhibition of α-bungarotoxin binding; cited from earlier work.
Data set [2] addresses T2, Human α7 nAChR (Homo sapiens, UniProt P36544). Particulars: read-out: IC50, inhibition of α-bungarotoxin binding; cited from earlier work.
The next data set has as its target T3, A. californica AChBP (Aplysia californica, UniProt Q8WSF8).
T3 sequence (Q8WSF8 18-236 limits assumed): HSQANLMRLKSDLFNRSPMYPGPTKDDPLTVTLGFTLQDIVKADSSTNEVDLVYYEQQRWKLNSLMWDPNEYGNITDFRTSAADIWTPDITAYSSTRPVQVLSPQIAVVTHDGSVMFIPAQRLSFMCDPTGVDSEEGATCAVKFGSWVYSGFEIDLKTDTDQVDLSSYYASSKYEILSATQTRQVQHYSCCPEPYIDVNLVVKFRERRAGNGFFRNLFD
Particulars: read-out: IC50, inhibition of α-bungarotoxin binding.

A further data set has as its target L. stagnalis AChBP (Lymnaea stagnalis, UniProt P58154). The conditions noted are these: read-out: IC50, inhibition of α-bungarotoxin binding.
The target of data set [3] is T2, Human α7 nAChR. The conditions noted are these: read-out: IC50, inhibition of α-bungarotoxin binding.
The target in another data set is T4, 5-HT3AB receptor (Homo sapiens, UniProt O95264+P46098).
T4 sequence (P46098 24-478): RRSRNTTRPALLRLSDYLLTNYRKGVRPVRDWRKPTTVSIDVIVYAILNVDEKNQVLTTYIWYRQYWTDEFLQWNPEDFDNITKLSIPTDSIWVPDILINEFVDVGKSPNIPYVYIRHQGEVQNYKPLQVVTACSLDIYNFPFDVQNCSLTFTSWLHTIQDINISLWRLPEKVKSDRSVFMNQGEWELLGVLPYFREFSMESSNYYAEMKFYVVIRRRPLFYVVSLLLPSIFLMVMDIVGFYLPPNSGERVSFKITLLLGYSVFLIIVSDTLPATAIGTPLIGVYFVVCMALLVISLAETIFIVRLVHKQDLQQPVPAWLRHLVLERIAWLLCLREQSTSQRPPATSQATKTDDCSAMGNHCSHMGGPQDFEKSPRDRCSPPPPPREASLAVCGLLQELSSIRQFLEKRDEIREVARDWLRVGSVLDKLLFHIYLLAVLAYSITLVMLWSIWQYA
T4 sequence (O95264 22-441): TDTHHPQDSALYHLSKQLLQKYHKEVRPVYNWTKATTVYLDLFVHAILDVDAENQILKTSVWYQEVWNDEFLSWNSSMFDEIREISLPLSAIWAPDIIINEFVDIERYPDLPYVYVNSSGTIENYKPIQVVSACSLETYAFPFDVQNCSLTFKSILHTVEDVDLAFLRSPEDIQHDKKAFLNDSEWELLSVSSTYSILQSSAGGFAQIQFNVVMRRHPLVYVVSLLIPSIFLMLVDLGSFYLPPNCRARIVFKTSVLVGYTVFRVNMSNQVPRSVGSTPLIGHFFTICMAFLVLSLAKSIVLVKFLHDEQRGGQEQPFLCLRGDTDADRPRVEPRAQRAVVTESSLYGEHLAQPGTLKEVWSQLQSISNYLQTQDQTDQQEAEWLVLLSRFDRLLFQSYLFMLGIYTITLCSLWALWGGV
Kind of data set: Current recording on 5-HT3 receptors in Xenopus oocytes. Format: cell-based. The conditions noted are these: concentrations up to 10 μM. In a few lines: (§1)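 Human 5-HT3A (with 5-HT3B for the heteromer) subunit cRNA was transcribed in vitro from cDNA and injected into Xenopus oocytes. Currents were recorded 1–4 days after injection.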

The next data set deals with GABAA receptor α2β3γ2 (Rattus norvegicus, UniProt P18508+P23576+P63079). Kind of data set: Two-electrode voltage clamp on recombinant GABAA receptors in Xenopus oocytes. It is filed as cell-based. The conditions noted are these: up to 10 μM. (In two-electrode clamp one electrode senses voltage and the other passes current.)
Sequence of GABAA receptor α2β3γ2 (P23576 29-451): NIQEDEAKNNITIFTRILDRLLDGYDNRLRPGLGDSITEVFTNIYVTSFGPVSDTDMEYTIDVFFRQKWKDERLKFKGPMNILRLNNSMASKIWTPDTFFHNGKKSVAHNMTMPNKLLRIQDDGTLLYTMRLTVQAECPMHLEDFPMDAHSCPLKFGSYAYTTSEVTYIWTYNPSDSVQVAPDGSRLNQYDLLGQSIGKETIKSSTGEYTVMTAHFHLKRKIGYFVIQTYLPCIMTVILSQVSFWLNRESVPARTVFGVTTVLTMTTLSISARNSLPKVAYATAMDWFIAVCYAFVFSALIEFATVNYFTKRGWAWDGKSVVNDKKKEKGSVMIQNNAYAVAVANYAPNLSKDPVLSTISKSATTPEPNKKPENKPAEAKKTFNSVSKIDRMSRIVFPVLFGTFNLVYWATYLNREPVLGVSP
Sequence of GABAA receptor α2β3γ2 (P63079 26-473): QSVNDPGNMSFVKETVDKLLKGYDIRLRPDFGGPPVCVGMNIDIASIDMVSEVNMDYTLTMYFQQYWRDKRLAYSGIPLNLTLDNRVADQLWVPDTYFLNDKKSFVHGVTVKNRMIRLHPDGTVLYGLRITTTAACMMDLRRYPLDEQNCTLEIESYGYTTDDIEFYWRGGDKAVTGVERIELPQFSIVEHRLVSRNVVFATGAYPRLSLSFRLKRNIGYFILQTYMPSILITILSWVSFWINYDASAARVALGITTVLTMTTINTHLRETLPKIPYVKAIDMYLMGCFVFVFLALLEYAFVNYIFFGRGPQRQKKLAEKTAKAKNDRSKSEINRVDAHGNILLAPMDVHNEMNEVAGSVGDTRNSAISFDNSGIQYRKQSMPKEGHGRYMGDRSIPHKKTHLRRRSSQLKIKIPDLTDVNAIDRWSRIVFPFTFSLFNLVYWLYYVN
Sequence of GABAA receptor α2β3γ2 (P18508 39-466): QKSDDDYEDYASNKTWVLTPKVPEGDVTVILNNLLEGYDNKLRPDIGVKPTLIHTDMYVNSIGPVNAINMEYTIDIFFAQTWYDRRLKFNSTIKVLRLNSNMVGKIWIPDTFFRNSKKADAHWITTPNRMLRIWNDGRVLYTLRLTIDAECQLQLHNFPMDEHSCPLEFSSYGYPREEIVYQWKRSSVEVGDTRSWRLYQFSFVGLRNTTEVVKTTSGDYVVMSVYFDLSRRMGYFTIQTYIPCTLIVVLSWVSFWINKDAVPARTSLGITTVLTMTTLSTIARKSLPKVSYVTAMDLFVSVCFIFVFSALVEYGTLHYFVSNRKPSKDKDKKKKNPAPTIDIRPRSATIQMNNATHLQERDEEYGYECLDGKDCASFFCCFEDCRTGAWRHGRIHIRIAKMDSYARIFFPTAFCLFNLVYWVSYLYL
Data set [4] concerns the target T1, T. californica nAChR. Format: binding, Torpedo californica. Particulars: Torpedo nAChR, from two-site IC50 values.
In a further data set the target is T5, 5-HT3A receptor (Homo sapiens, UniProt P46098).
T5 sequence (P46098 24-478): T4 sequence (P46098 24-478)
Kind of data set: Current recording on 5-HT3 receptors in Xenopus oocytes. The conditions noted are these: concentrations up to 10 μM. Format: cell-based. The essentials:
as §1

The next data set concerns the target GABAA receptor α1β3γ2 (Rattus norvegicus, UniProt P18508+P62813+P63079). Put plainly: Two-electrode voltage clamp on recombinant GABAA receptors in Xenopus oocytes. It is filed as cell-based. Particulars: up to 100 μM.
Data set [5] concerns the target human muscle-type nAChR, adult form (α1β1ϵδ) (Homo sapiens, UniProt P02708+P11230+Q04844+Q07001). It is filed as cell-based. The conditions noted are these: human muscle-type nAChR in oocytes; washing for 2 min. In a few lines:
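Human α1, β1, δ and ε (adult) or γ (fetal) subunit cDNAs were injected into the oocyte nucleus, and two-electrode voltage clamp was run 2–3 days later. Cells received 5 s pulses of 5 μM ACh every 2 min. After stabilization, the test compound was applied at varied concentrations for at least 1 min, the ACh response was retested, and recovery was followed over several minutes.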

The test system of data set [6] is adult male mice of BALB/c line. Put plainly: Lethal effect of azemiopsin on mice. The conditions noted are these: intraperitoneal injection, solution in water, doses 2–10 mg/kg. It is filed as in vivo, mouse. The essentials:
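Adult male BALB/c mice (18–22 g) were kept on a 12/12-h light/dark cycle with food and water ad libitum. The test compound, dissolved in water, was given intraperitoneally at 2, 2.7, 4, 8 and 10 mg/kg body weight.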

T1 sequence (P02710 25-461): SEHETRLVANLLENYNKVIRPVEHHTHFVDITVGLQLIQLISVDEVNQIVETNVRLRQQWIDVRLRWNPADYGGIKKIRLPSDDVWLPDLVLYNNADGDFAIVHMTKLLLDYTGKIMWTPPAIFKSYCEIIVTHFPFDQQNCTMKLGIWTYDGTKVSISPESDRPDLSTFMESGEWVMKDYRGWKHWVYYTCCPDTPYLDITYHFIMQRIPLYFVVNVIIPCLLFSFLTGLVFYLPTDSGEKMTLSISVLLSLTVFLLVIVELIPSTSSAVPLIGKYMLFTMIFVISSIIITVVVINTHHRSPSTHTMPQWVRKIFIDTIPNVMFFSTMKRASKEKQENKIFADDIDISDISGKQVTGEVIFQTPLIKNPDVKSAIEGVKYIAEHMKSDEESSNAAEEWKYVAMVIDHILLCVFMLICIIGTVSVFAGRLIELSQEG
T1 sequence (P02712 25-493 partner): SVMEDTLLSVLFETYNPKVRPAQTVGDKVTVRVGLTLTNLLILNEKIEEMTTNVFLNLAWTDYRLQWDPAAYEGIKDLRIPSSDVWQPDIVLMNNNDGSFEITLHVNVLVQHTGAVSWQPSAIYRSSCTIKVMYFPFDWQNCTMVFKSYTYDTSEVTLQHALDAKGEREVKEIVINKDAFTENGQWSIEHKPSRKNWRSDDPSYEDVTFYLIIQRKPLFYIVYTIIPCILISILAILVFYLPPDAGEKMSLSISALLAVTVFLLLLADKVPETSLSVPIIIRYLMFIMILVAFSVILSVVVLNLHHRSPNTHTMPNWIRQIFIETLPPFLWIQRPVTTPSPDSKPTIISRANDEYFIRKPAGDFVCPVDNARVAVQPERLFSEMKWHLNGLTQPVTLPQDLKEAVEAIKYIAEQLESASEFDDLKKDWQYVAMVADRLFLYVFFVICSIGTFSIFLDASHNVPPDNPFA
T1 sequence (P02714 18-506): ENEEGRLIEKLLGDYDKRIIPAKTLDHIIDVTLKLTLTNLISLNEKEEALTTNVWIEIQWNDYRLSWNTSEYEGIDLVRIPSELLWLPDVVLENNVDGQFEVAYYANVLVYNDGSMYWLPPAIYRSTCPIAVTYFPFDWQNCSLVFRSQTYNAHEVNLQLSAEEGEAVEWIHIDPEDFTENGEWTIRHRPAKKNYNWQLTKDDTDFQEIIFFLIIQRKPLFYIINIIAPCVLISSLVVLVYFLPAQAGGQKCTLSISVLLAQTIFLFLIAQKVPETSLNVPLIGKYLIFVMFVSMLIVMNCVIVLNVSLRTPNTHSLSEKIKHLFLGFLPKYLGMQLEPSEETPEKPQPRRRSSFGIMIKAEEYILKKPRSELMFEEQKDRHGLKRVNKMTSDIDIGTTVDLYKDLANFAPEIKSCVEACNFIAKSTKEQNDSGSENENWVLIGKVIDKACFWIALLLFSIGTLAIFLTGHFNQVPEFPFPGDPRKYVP
T1 sequence (P02718 22-522): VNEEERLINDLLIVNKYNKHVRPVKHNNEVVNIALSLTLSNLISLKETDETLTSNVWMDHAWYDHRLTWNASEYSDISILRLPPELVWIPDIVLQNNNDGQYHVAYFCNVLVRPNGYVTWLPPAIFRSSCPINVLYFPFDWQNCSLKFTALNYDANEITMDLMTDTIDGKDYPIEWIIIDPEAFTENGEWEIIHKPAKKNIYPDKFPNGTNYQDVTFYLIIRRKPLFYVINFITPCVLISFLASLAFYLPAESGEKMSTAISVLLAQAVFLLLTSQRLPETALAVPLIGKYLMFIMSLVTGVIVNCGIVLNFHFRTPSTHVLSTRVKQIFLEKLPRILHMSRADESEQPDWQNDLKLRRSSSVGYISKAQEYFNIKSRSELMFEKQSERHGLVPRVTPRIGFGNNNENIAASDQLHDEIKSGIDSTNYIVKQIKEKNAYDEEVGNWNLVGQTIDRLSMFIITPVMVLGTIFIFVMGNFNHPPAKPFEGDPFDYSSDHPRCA
T2 sequence (P36544 23-502): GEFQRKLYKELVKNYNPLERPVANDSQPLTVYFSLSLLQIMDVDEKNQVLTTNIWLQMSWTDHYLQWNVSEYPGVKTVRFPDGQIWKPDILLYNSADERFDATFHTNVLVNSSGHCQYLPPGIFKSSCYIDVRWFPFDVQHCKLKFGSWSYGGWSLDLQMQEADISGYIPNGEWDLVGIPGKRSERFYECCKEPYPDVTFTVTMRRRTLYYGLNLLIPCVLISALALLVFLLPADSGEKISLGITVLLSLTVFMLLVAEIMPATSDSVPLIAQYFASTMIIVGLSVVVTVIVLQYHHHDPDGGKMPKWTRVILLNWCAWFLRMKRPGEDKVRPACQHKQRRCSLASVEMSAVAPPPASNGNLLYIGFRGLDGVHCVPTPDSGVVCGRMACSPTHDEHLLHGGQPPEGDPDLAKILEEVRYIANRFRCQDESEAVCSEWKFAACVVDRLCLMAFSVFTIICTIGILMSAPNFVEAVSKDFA
Sequence of L. stagnalis AChBP (P58154 20-229): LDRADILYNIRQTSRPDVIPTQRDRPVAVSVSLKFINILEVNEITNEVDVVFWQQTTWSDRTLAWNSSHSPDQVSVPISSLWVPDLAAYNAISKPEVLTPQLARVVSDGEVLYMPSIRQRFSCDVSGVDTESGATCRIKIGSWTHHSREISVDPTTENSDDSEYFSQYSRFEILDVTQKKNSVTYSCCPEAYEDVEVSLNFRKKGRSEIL
Sequence of GABAA receptor α1β3γ2 (P62813 28-455): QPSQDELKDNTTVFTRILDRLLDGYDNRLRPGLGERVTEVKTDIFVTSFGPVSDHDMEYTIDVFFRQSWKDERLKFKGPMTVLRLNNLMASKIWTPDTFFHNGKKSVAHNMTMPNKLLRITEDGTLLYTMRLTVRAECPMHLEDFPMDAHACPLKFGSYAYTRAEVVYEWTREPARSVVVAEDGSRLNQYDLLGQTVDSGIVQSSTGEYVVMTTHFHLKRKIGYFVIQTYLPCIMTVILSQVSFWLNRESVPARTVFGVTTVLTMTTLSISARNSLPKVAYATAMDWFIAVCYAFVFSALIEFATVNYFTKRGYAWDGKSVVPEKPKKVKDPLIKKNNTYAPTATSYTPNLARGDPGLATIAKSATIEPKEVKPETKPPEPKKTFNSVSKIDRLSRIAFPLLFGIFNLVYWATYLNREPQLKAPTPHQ
Sequence of GABAA receptor α1β3γ2 (P63079 26-473): as the sequence (P63079 26-473) above
Sequence of GABAA receptor α1β3γ2 (P18508 39-466): as the sequence (P18508 39-466) above

Neurotoxin II Naja oxiana: the IC50 is 3 nM in the data set with T. californica nAChR [1] and above 4000 nM with Human α7 nAChR [2].
Consider α-Cobratoxin, for which the IC50 in the data set with A. californica AChBP came out at 58 ± 2 nM; with L. stagnalis AChBP, 2 ± 0.2 nM; in the data set with Human α7 nAChR [3], 105 ± 10 nM.
With DNWWPKPPHQGPRPPRPRPKP [Azemiopsin], the “effect at 5-HT3AB receptors” value at 5-HT3AB receptor is on record as “no effects”. Moreover, the “effect on GABAA receptor currents” value on GABAA receptor α2β3γ2 and on GABAA receptor α1β3γ2 was “no significant effects” each time. Besides, the “difference in the affinity between the two binding sites (α1/γ and α1/δ)” value on T. californica nAChR [4] is reported as 27 fold. Besides, the “effect at 5-HT3A receptors” value on 5-HT3A receptor is reported as “no effects”. The “recovery of the ACh response after washing out the toxin” value in [5] is “complete recovery”. The same substance came in with a 50% lethal dose (LD50) in data set [6] of 2.6 ± 0.3 mg/kg.
